Calls of active or inactive are those of the source. The rule behind the calls is not given here.
How the values were obtained:
[1] = test system: Blood; experiment: Anticoagulant activity in human whole blood assessed as clotting time at 1.25 x 10^-4M by thromboelastography in presence of extrinsic activators; assay type: functional
Method in brief: (§1)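 Citrated whole blood from healthy donors (1:9 citrate), run within 5 h on a ROTEM analyzer. Compound in saline diluted 1:16 into blood to the final concentration stated; saline control. Intrinsic (InTEM) or extrinsic (ExTEM) activator added. Clot monitored at 37 °C in an oscillating cup-and-pin system for up to 60 min, giving R, K, angle and MA.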

[2] = test system: Mus musculus; experiment: Anticoagulant activity in mouse assessed as increase in activated partial prothrombin time at 150 umol/kg, ip relative to control; assay type: functional
Method in brief: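 Adult male CD1 mice (30-35 g) given compound in saline ip at 150 µmol/kg, fasted on the day. Citrated portal vein blood taken at 30, 60 and 120 min. APTT measured in platelet-poor plasma. Expressed as ratio to saline-treated mice, mean ± SEM of three experiments.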

[3] = test system: Blood; experiment: Anticoagulant activity in human whole blood assessed as clotting formation time at 1.25 x 10^-4M by thromboelastography in presence of extrinsic activators; assay type: functional; method in brief: as §1
[4] = biological target: T1, Coagulation factor X/antithrombin III (Homo sapiens) (UniProt P01008+P00742); experiment: Inhibition of human antithrombin 3/factor 10a assessed as 125 x 10^-6M CBS31.39 substrate hydrolysis at 0.5 x 10^-3M; assay type: protein-complex assay
[5] = biological target: Coagulation factor X (Homo sapiens) (UniProt P00742); experiment: Inhibition of human factor 10a assessed as 25 x 10^-6M chromogenic TH substrate hydrolysis at 2 x 10^-3M
Coagulation factor X (Homo sapiens), sequence (P00742 41-179 limits assumed): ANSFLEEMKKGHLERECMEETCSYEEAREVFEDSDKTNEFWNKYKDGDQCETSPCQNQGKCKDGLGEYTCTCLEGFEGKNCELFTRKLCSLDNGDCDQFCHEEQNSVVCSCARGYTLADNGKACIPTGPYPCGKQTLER
Coagulation factor X (Homo sapiens), sequence (P00742 235-488 limits assumed): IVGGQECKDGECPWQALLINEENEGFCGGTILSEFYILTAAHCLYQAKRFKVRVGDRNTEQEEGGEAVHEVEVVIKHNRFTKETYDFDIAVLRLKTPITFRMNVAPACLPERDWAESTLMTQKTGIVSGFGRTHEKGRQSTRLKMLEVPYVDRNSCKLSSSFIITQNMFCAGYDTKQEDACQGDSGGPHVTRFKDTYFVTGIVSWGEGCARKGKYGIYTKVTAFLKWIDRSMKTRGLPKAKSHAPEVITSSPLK
Method in brief: (§2)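 Direct FXa test, with buffer in place of ATIII: compound in water in 50 mM Tris/HCl pH 8.3, 227 mM NaCl, 0.1% BSA, 10 min at 37 °C. Human FXa (0.5 U/mL final) added for 10 min, then CBS 31.39 (25 or 125 × 10^-6 M). Read at 405 nm every 12 s for 20 min. Percent inhibition from initial slope against water control, Michaelis-Menten fit.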

[6] = biological target: T1, Coagulation factor X/antithrombin III (Homo sapiens); experiment: Inhibition of human antithrombin 3/factor 10a assessed as 25 x 10^-6M CBS31.39 substrate hydrolysis at 1 x 10^-3M; assay type: protein-complex assay
[7] = test system: Blood; experiment: Anticoagulant activity in human whole blood assessed as maximum amplitude at 1.25 x 10^-4M by thromboelastography in presence of intrinsic activators; assay type: functional; method in brief: as §1
[8] = test system: Mus musculus; experiment: Hepatotoxicity in mouse liver assessed as change in plasma GOT/GPT level at 150 umol/kg, ip; assay type: toxicity, organism-based; details: in vivo
Method in brief: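 Male CD1 mice (30-35 g), compound in saline ip at 150 µmol/kg. Portal vein citrated blood taken at 30, 60 and 120 min. GOT and GPT (U/L) measured in platelet-poor plasma on an automated chemistry analyzer. Four independent experiments, mean ± SEM.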

[9] = biological target: Coagulation factor X (Homo sapiens) (UniProt P00742); experiment: Inhibition of human factor 10a assessed as 125 x 10^-6M chromogenic TH substrate hydrolysis at 1 x 10^-3M; method in brief: as §2
[10] = biological target: T1, Coagulation factor X/antithrombin III (Homo sapiens); experiment: Inhibition of human antithrombin 3/factor 10a assessed as 25 x 10^-6M CBS31.39 substrate hydrolysis at 0.5 x 10^-3M; assay type: protein-complex assay
[11] = Antiplatelet activity against collagen EPI-induced human platelet aggregation assessed as closure time at 1.25 x 10^-4M; assay type: functional
Method in brief: (§3)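 Compound solution added to citrated human whole blood (125 µL into 1875 µL) to the final concentration stated, then run on a PFA-100 in collagen/ADP and collagen/epinephrine cartridges. Closure time is the time until platelets occlude the membrane aperture, in seconds. Mean ± SEM of three independent experiments.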

[12] = test system: Blood; experiment: Anticoagulant activity in human whole blood assessed as clotting formation time at 1.25 x 10^-4M by thromboelastography in presence of intrinsic activators; assay type: functional; method in brief: as §1
[13] = Antiplatelet activity against collagen ADP-induced human platelet aggregation assessed as closure time at 1.25 x 10^-4M; assay type: functional; method in brief: as §3
[14] = biological target: Prothrombin (Homo sapiens) (UniProt P00734); experiment: Inhibition of human thrombin
Method in brief: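 Direct thrombin assay without ATIII: compound in water in 50 mM Tris/HCl pH 8.3, 227 mM NaCl, 0.1% BSA, 10 min at 37 °C. Human thrombin (0.06 U/mL final) added for 10 min, then Chromozym TH (178 × 10^-6 M). Read at 405 nm every 12 s for 20 min. Percent inhibition from initial slope against water control. Duplicates on ≥3 days.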

[15] = test system: Blood; experiment: Anticoagulant activity in human whole blood assessed as clotting time at 1.25 x 10^-4M by thromboelastography in presence of intrinsic activators; assay type: functional; method in brief: as §1
[16] = biological target: Coagulation factor X (Homo sapiens) (UniProt P00742); experiment: Inhibition of human factor 10a assessed as 25 x 10^-6M chromogenic TH substrate hydrolysis at 1 x 10^-3M; method in brief: as §2
[17] = biological target: Coagulation factor X (Homo sapiens) (UniProt P00742); experiment: Inhibition of human factor 10a assessed as 125 x 10^-6M chromogenic TH substrate hydrolysis at 0.5 x 10^-3M; method in brief: as §2
[18] = test system: Blood; experiment: Anticoagulant activity in human whole blood assessed as alpha angle at 1.25 x 10^-4M by thromboelastography in presence of extrinsic activators; assay type: functional; method in brief: as §1
[19] = biological target: Coagulation factor X (Homo sapiens) (UniProt P00742); experiment: Inhibition of human factor 10a assessed as 25 x 10^-6M chromogenic TH substrate hydrolysis at 0.5 x 10^-3M; method in brief: as §2
[20] = biological target: T1, Coagulation factor X/antithrombin III (Homo sapiens); experiment: Inhibition of human antithrombin 3/factor 10a assessed as 125 x 10^-6M CBS31.39 substrate hydrolysis at 1 x 10^-3M; assay type: protein-complex assay
[21] = biological target: Coagulation factor X (Homo sapiens) (UniProt P00742); experiment: Inhibition of human factor 10a assessed as 125 x 10^-6M chromogenic TH substrate hydrolysis at 2 x 10^-3M; method in brief: as §2
[22] = biological target: T1, Coagulation factor X/antithrombin III (Homo sapiens); experiment: Inhibition of human antithrombin 3/factor 10a assessed as 125 x 10^-6M CBS31.39 substrate hydrolysis at 2 x 10^-3M; assay type: protein-complex assay
[23] = Anticoagulant activity in human plasma assessed as concentration required to double activated partial prothrombin time; assay type: functional
Method in brief: (§4)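 Citrated pooled normal human plasma mixed 1:1 with compound in water (final 5 × 10-3 to 0.05 × 10^-3 M) and held 2 min at 37 °C. APTT: reagent added, 6 min at 37 °C, then 25 mmol/L CaCl2. PT: prewarmed PT reagent. TT: prewarmed thrombin (100 U/mL). Clotting read on a coagulometer, duplicate, three days (n = 6). Doubling concentration taken from linear regression of each concentration-response curve.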

[24] = Stability of the compound in human plasma assessed as compound remaining after 3 hrs; assay type: ADME, cell-free; details: read-out: Activity
Method in brief: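 Compound at 25 µM final in human plasma diluted 1:1 with PBS pH 7.4, shaken at 37 °C for 180 min. Time-zero and 180-min samples quenched with TBA buffer and cold acetonitrile, then centrifuged. Supernatant dried, redissolved and analysed by HPLC. Three independent samples per time point.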

[25] = test system: Blood; experiment: Anticoagulant activity in human whole blood assessed as maximum amplitude at 1.25 x 10^-4M by thromboelastography in presence of extrinsic activators; assay type: functional; method in brief: as §1
[26] = test system: Blood; experiment: Anticoagulant activity in human whole blood assessed as alpha angle at 1.25 x 10^-4M by thromboelastography in presence of intrinsic activators; assay type: functional; method in brief: as §1
[27] = Anticoagulant activity in human plasma assessed as concentration required to double prothrombin time; assay type: functional; method in brief: as §4
[28] = Anticoagulant activity in human plasma assessed as concentration required to double thrombin time; assay type: functional; method in brief: as §4
[29] = biological target: T1, Coagulation factor X/antithrombin III (Homo sapiens); experiment: Inhibition of human antithrombin 3/factor 10a assessed as 25 x 10^-6M CBS31.39 substrate hydrolysis at 2 x 10^-3M; assay type: protein-complex assay

For `C[C@H]1O[C@@H](OC[C@@H]2O[C@H](Oc3c(-c4ccc(OS(=O)(=O)O)c(OS(=O)(=O)O)c4)oc4cc(OS(=O)(=O)O)cc(OS(=O)(=O)O)c4c3=O)[C@@H](OS(=O)(=O)O)[C@H](OS(=O)(=O)O)[C@H]2OS(=O)(=O)O)[C@@H](OS(=O)(=O)O)[C@@H](OS(=O)(=O)O)[C@@H]1OS(=O)(=O)O`, the Time [1] was 120 s, the “fold change (FC)” value [2] was 1.5 and the Time [3] was 257 s. For the same molecule, the inhibition [4] was “inactive”, the inhibition [5] was 40% and the inhibition [6] was 30.5%. For the same molecule, the Activity [7] was 48 mm, the Activity [8] was “Non-toxic” and the inhibition [9] was 32%. It also gave an inhibition [10] of 29.3%, a Time [11] of 244 s and a Time [12] of 176 s. For the same molecule, the Time [13] was 189 s, the inhibition [14] was “inactive” and the Time [15] was 261 s. The inhibition [16] was 30.9%, the inhibition [17] was 22.4% and the Activity [18] was 51 degree. The inhibition [19] was “inactive”, the inhibition [20] was 20.7% and the inhibition [21] was 42.7%. For the same molecule, the inhibition [22] was 33.1%, the 2aPTT [23] was 66 µM and the remaining at 3 h [24] was 95%. The Activity [25] was 46 mm, the Activity [26] was 61 degree and the 2PT [27] was 649 µM. For the same molecule, the Activity [28] was 877 µM and the inhibition [29] was 31.4%.
